Compound activity: PubChem, several laboratories
PTK2B oligo ant – blocks oligomerization of human Pyk2 in cells; Q293 cells, Pyk2 FERM NanoBiT luminescence; stronger effect = lower value; z-score (the deposit names both 25 µM and 10 µM); Q14289; 99,000 tested, 0.83% active; AID 1347419;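 active = Z-score of -3 or lower, scaled per plate to the spread of control and sample wells; inactive = z-score above -3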;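 note: negative z-score means lost luminescence so less FERM oligomerization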
Jurkat tox 60K – cytotoxicity toward Jurkat cells; Jurkat E6.1 viability, ATP luminescence, 48 h; inhibition, % at 4 µM; 56,000 tested, 1.2% active; AID 463;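 active = inhibition above the mean inhibition of all tested compounds plus 3 SD, cut at about 28% in these data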
Lung fibro prol – blocks proliferation of human lung fibroblasts; AID 719; LL 47 human lung fibroblast viability, ATP luminescence; stronger effect = lower value; 85,000 tested, 1.1% active; viability, % at 10 µM;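 active = viability at or below 50% in the single dose screen; inactive = viability above 50%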;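 note: compound exposure lasted 72 h before the ATP readout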
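Signal: luminescent ATP detection, CellTiter-Glo; assay system: LL 47 human lung fibroblasts; input: 1,150 cells/well; incubation: overnight cell rest, 72 h compound treatment at 37 °C; measure: % viability versus median cells-only luminescence; medium: IMEM growth medium with 15% fetal bovine serum; dosing: compound addition at 0.1% DMSO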
MT1-MMP txn act – MT1-MMP promoter transcription activation; HT1080 MT1-MMP promoter luciferase reporter, luminescence, overnight; stronger effect = higher value; activation factor at 10 µM; 86,000 tested, 0.16% active;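 active = activation factor of at least 2 for MT1-MMP transcription at 10 µM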
H69AR inhibit – blocks growth of human H69AR lung tumor cells. H69AR lung tumor viability, ATP luminescence, 72 h; stronger effect = lower value. viability, % at 10 µM. 85,000 tested, 6% active. AID 598;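 active = viability at or below 40%; inactive = viability above 40%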;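 note: multidrug resistant small cell line overexpressing MRP-1 efflux transporter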
HUVEC inhibit – blocks proliferation of human endothelial cells; HUVEC proliferation, CellTiter-Glo luminescence, 72 h; stronger effect = lower value; viability, % at 10 µM (by protocol); AID 648; 86,000 tested, 1.1% active;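 active = viability at or below 30%; inactive = viability above 30%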
Hits are given with their value; i = inactive; nt = no result shown. Only some compounds are listed: those with a hit (about 5.9% of all), similar ones and a draw of the others.

SMILES	PTK2B oligo ant	Jurkat tox 60K	Lung fibro prol	MT1-MMP txn act	H69AR inhibit	HUVEC inhibit
CC(C)Nc1cc(N2CCCC2)ccc1[N+](=O)[O-]	-3	nt	nt	nt	nt	nt
COc1cc(CNc2ccc(C)c(C)c2)cc(OC)c1OC	i	88	nt	i	19	i
N#Cc1c(-c2ccc(Cl)cc2)ccn2nc(C3CCCCC3)nc12	i	nt	i	i	31.3	i
Cc1cc(/C=C2/NC(=O)NC2=O)c(C)n1-c1sc2c(c1C#N)CCCC2	i	nt	nt	nt	nt	nt
CCC(=O)Nc1nc2ccccc2n1Cc1ccc(C)cc1	i	76	nt	i	nt	nt
Cc1ccc2n(n1)c(=O)c(Cc1ccccc1)c([O-])[n+]2-c1ccccc1	i	nt	nt	nt	nt	nt
CNC(=O)c1cc(Nc2nnc(C)c3ccccc23)ccc1OC	i	nt	i	i	i	i
CCOC(=O)c1cnn(-c2ccccn2)c1N	i	i	i	i	i	i
CCCCCSc1nc2c(cnn2-c2ccccc2)c(=O)[nH]1	i	i	i	i	27	i
Cc1cc(C)c(-n2c(C)cc(/C=C3/NC(=O)NC3=O)c2C)c(C)c1	nt	nt	i	i	17.1	i
COc1ccc(OC)c(-n2nnnc2SCC(=O)O)c1	i	nt	i	i	i	i
Cc1ccc(Cl)cc1N1CCN(C(=O)c2cn(C)c(=O)c3c2c2ccccc2n3C)CC1	i	i	i	i	3.4	i
CCc1nnc(NC(=O)CSc2nc3cccnc3n2C2CCCCC2)s1	i	29.4	i	i	i	i
Cc1ccc(Sc2oc(/C=N/n3cnnc3)cc2Br)cc1	i	i	i	i	23	i
c1ccc(C(Cc2nc(-c3ccncc3)no2)c2ccccc2)cc1	i	58	i	i	i	i
CCc1cc2c(=O)c(-c3cscn3)coc2c(CN(C)C)c1O	-3.4	nt	i	i	i	i
CCCCn1c(SCC(=O)Nc2cc(C)on2)nc2ccccc2c1=O	i	i	i	i	i	i
Clc1ccc2c(c1)C(N1CCNCC1)Cc1ccccc1S2 (centres undefined)	i	nt	2.4	i	2.0	2.3
CCc1ccc2oc(-c3cc(N)ccc3O)nc2c1	i	i	i	i	32	i
Cc1cccc(C)c1OCC(=O)Nc1cccc(-c2nnc(-c3ccccc3)o2)c1	i	nt	nt	i	nt	nt
CCN(C(=O)COC(=O)c1cnc(C)cn1)C1CCCCC1	i	i	i	i	i	i
COCCn1nnnc1C(c1cc2ccc(C)cc2[nH]c1=O)N(Cc1ccco1)Cc1cccs1 (centres undefined)	i	i	i	i	i	i
CC(C)Sc1nc2c(cnn2-c2ccccc2)c(=O)[nH]1	nt	i	i	i	i	i
Cc1ccc(OCC(=O)Sc2ccc(C)cc2)cc1	i	nt	i	i	17	i
O=C(NNC1=C(C(=O)C(F)(F)F)CCC1)c1cccc(O)c1	i	nt	i	i	i	i
SMILES	PTK2B oligo ant	Jurkat tox 60K	Lung fibro prol	MT1-MMP txn act	H69AR inhibit	HUVEC inhibit
COc1ccc(CCNC(=O)c2ccc(=O)[nH]n2)cc1OC	i	nt	i	i	i	i
CCOC(=O)N1CCN(Cc2ccccn2)CC1	i	nt	i	i	i	i
CCOC(=O)C1CCN(c2cc(=O)n(Cc3ccc(F)cc3)c(=O)[nH]2)CC1	nt	i	i	i	i	i
O=C(N1CCCC1)C12CCC3CC(CC(C3)C1)C2	i	nt	i	i	i	i
CCOc1cc(C)c(Cl)cc1S(=O)(=O)NCc1ccc2c(c1)OCO2	i	i	i	i	22	i
Cc1cccc(C(=O)NNC2=C(C(=O)C(F)(F)F)CCC2)c1O	i	nt	i	i	25	i
COc1ccc(CCNC(=O)c2c(O)c3c([nH]c2=O)CCCC3)cc1OC	i	i	nt	i	nt	nt
CC(=N/O)/C(=N\O)c1ccc(C)o1	i	i	i	i	i	i
O=C(Nc1ccccc1)c1cccc(-c2nnc(-c3ccccc3)o2)c1	i	i	i	i	26	19
Cc1ccc(-n2ncc3c(=O)[nH]c(SCC(=O)N4CCOCC4)nc32)cc1	i	i	i	i	i	i
